This note sets out measurements from ChEMBL document CHEMBL1817654, “Synthesis and protective effects of aralkyl alcoholic 2-acetamido-2-deoxy-β-D-pyranosides on hypoglycemia and serum limitation induced apoptosis in PC12 cell” (2011).

In experiment [1] the test system is PC-12. Briefly: Neuroprotective activity in rat differentiated PC12 cells assessed protection against hypoglycemia and serum limitation-induced decrease in cell viability at 40 uM after 24 hrs by MTT assay. Type of experiment: functional. A digest of the protocol:
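NGF-differentiated PC12 cells (50 ng/ml every other day, 6 days) pretreated with 8, 40 or 200 µM for 24 h. Insult: 24 h in glucose-free DMEM with 1% horse serum and 1% FBS, compound kept. MTT added to 0.5 mg/ml for 4 h at 37 °C, formazan dissolved in 20% SDS, absorbance read at 570 nm. Viability given as % of unstressed control. Three independent experiments, each in triplicate.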
Background: Tetrazolium assays rely on reduction of a dye to a coloured formazan, in cell work by metabolically active cells.

The test system of experiment [2] is PC-12. In words: Neuroprotective activity in rat differentiated PC12 cells assessed protection against hypoglycemia and serum limitation-induced apoptosis at 40 uM after 24 hrs by Hoechst 33342 staining analysis. The format is functional. The essentials: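 PC12 cells kept in high-glucose DMEM with 10% horse serum and 5% FBS, differentiated with NGF (50 ng/ml) every other day for 6 days. Pretreated 24 h, then glucose-free DMEM with 1% horse and 1% fetal serum for 24 h with compound kept. Cells fixed in 4% paraformaldehyde, stained with Hoechst 33342 (5 µg/ml, 37 °C, 10 min). Condensed or fragmented nuclei counted under UV fluorescence as a fraction of total cells. Three independent experiments in triplicate.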

Experiment [3] concerns PC-12. In words: Neuroprotective activity in rat differentiated PC12 cells assessed protection against hypoglycemia and serum limitation-induced early stage of apoptosis at 40 uM after 24 hrs using annexin V/propidium iodide double staining by flow cytometry. Type of experiment: functional. The essentials: (§1)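 Differentiated PC12 cells pretreated 24 h, then 24 h of glucose-free DMEM with 1% horse and 1% fetal serum. Harvested cells resuspended at 1 × 10⁶/ml in binding buffer (10 mM HEPES, 140 mM NaCl, 2.5 mM CaCl₂). FITC-annexin V and PI added, 15 min in the dark at room temperature, analysed by flow cytometry within 1 h. Three independent experiments in triplicate.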
On the technique in general: Flow cytometry measures light scatter and fluorescence of single cells or particles in a stream.

Experiment [4] concerns PC-12. Briefly: Neuroprotective activity in rat differentiated PC12 cells assessed protection against hypoglycemia and serum limitation-induced late stage of apoptosis at 40 uM after 24 hrs using annexin V/propidium iodide double staining by flow cytometry. The format is functional, cell-based. A digest of the protocol:
as §1

The test system of experiment [5] is PC-12. In words: Neuroprotective activity in rat differentiated PC12 cells assessed reduction of hypoglycemia and serum limitation-induced caspase 3 activity at 40 uM after 24 hrs by colorimetric assay relative to control. Type of experiment: functional. The essentials: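 Treatment: NGF-differentiated PC12 cells preincubated 24 h, then 24 h of hypoglycemia and serum limitation. Lysates spun at 12,000 g for 10 min, protein measured by Bradford. Lysate incubated with reaction buffer and Ac-DEVD-pNA (10 µl of a 2 mM stock) for 4 h at 37 °C. pNA release read at 405 nm, expressed as % of control.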

Experiment [6] relates to PC-12. Briefly: Neuroprotective activity in rat differentiated PC12 cells assessed reversal of hypoglycemia and serum limitation-induced mitochondrial membrane potential at 40 uM after 24 hrs using Rhodamine dye by confocal microscopic analysis. Type of experiment: functional. A digest of the protocol: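 Differentiated PC12 cells given 24 h pretreatment, then 24 h in glucose-free DMEM with 1% horse serum and 1% FBS. Rhodamine 123 added to 2 µM final for 30 min at 37 °C. Cells fixed in 4% paraformaldehyde and imaged by confocal microscopy (ex 488, em 530 nm, ×400). Fluorescence intensity given as % of control. Three independent experiments in triplicate.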

Structures are written as SMILES. The source made the active and inactive calls. No cut-off for these calls is given here.

For `CC(=O)N[C@H]1[C@H](OCc2cccc(O)c2)O[C@H](CO)[C@@H](O)[C@@H]1O`, in the experiment with PC-12 [1], the result was Active.

As to `CC(=O)N[C@H]1[C@H](OCCCc2ccc(O)cc2)O[C@H](CO)[C@@H](O)[C@@H]1O`, the outcome with PC-12 [1] was Active.

Take `COc1ccc(CCO[C@@H]2O[C@H](CO)[C@@H](O)[C@H](O)[C@H]2NC(C)=O)cc1`: the Activity is reported as 86.62% with PC-12 [1], 5.9% in the experiment with PC-12 [2], 11.21% with PC-12 [3] and 82.86% with PC-12 [6]. In the experiment on PC-12 [4], the result was inactive. Further, in the experiment on PC-12 [5], the “fold change (FC)” value worked out at 1.55.

In turn, `COc1cc(CCCO[C@@H]2O[C@H](CO)[C@@H](O)[C@H](O)[C@H]2NC(C)=O)ccc1O` displayed an Activity in the experiment on PC-12 [1] of 62.38%.

For the compound `COc1cc(CO[C@@H]2O[C@H](CO)[C@@H](O)[C@H](O)[C@H]2NC(C)=O)ccc1O`, the Activity with PC-12 [1] was found to be 65.9%.

Take `CC(=O)N[C@H]1[C@H](OCc2ccccc2)O[C@H](CO)[C@@H](O)[C@@H]1O`: in the experiment with PC-12 [1], the outcome was inactive.

For the compound `OC[C@H]1O[C@@H](OCCc2ccc(O)cc2)[C@H](O)[C@@H](O)[C@@H]1O` [SALIDROSIDE], the Activity came to 65.62% in the experiment on PC-12 [1], 8.31% with PC-12 [2], 17.56% in the experiment on PC-12 [3] and 71.43% in the experiment on PC-12 [6]. For the same compound, the outcome in the experiment with PC-12 [4] was inactive. Further, in the experiment with PC-12 [5], the “fold change (FC)” value was found to be 1.97.

Regarding `COc1cc(CO[C@@H]2O[C@H](CO)[C@@H](O)[C@H](O)[C@H]2NC(C)=O)cc(OC)c1`, in the experiment with PC-12 [1], the result was Active.

As to `CC(=O)N[C@H]1[C@H](OCCc2ccccc2)O[C@H](CO)[C@@H](O)[C@@H]1O`, the result in the experiment on PC-12 [1] was inactive.

On to `CC(=O)N[C@H]1[C@H](OCCc2ccc(O)cc2)O[C@H](CO)[C@@H](O)[C@@H]1O`, for which the Activity in the experiment on PC-12 [1] is 65.36%.

Take `COc1ccc(CCCO[C@@H]2O[C@H](CO)[C@@H](O)[C@H](O)[C@H]2NC(C)=O)cc1`: the Activity with PC-12 [1] stood at 80.41%; with PC-12 [2], 7.12%; in the experiment with PC-12 [3] it was 15.51%; with PC-12 [6], 79.05%. Also, the outcome in the experiment on PC-12 [4] was inactive. Further, the “fold change (FC)” value with PC-12 [5] was 1.69.

As for `CC(=O)N[C@H]1[C@H](OCc2ccc(O)cc2)O[C@H](CO)[C@@H](O)[C@@H]1O`, the Activity with PC-12 [1] is recorded as 60.65%.
